Series [1] can be described thus: Efficacy to increase fecal bile acid excretion; ++ is even more effective. The class given is ADME, tissue-based, Feces. The settings on record: rat. In a few lines:
(§1)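 Male Wistar rats (275–300 g) were gavaged once each morning for 4 days at 5, 0.2 or 0.04 mpk in aqueous 0.2% (v/v) Tween-80 (2 mL/kg). Feces from the final 48 h were homogenized in twice their weight of water. Homogenate was diluted in butanol/water (2:0.6), extracted 45 min at 37 °C, centrifuged, and bile acids (μmol/day) measured enzymatically. Scores compared against a reference analogue at 0.04 mg/kg.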

A short description of series [2]: Amount (dissolved in aqueous Tween-80) in bile of rat was determined by fecal bile acid content for 45 min in a 37 degree C. The settings on record: in vivo, 0.75 h. The class given is ADME, tissue-based, Feces. Set-up: concentration or dose not given beside the values. The method in brief:
as §1

The target of series [3] is T1, Ileal sodium/bile acid cotransporter (Homo sapiens, UniProt Q12908).
T1 sequence (Q12908 whole entry): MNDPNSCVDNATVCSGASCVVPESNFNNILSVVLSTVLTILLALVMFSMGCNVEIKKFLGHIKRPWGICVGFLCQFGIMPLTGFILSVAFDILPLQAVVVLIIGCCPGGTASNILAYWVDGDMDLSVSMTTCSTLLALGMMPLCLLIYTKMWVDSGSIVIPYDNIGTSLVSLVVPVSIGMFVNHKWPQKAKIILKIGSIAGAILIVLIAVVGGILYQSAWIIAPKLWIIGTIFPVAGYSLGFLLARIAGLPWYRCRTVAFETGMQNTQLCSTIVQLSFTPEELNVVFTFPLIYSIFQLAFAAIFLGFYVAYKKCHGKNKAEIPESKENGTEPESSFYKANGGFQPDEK
Description: In vitro inhibition of ASBT mediated uptake of [14C]taurocholate (5 uM) in baby hamster cells expressing human IBAT. The class given is cell-based.

Series [4] in a line: Efficacy to increase fecal bile acid excretion; + is more efficacious. The class given is ADME, tissue-based, Feces. As to conditions: rat. The method in brief: as §1
Series [5] in a line: Maximum biliary concentration (dissolved in aqueous Tween-80) was determined on intragastric administration at 5-0.04 mg/kg in […] of rat gavage model. The class given is ADME, organism-based, Bile. Set-up: dose 0.04 mg/kg, route […]. The settings on record: […] (blood), po.
The nature of series [6]: Maximum biliary concentration (dissolved in aqueous Tween-80) was determined on intragastric administration at 5-0.04 mg/kg in portal vein of rat gavage model. Set-up: dose 0.04 mg/kg, route […]. The class given is ADME, organism-based, Bile. As to conditions: po.

As to `CCCCC1(CCCC)CS(=O)(=O)c2ccc(N(C)C)cc2[C@@H](c2ccc(OCc3ccc(C[n+]4ccccc4)cc3)cc2)[C@H]1O`, the Efficacy result in series [1] is “Even more effective”. The compound further displayed an Activity in series [2] of 0.03%. Besides, the IC50 in series [3] is 1 nM.

`CCCCC1(CCCC)CS(=O)(=O)c2ccc(N(C)C)cc2[C@@H](c2ccc(OCc3cccc(CN(CC(=O)O)CC(=O)O)n3)cc2)[C@H]1O`: in series [4], the Efficacy entry is recorded as “More efficacious than analogue 2”. Besides, in series [2], the Activity stood at 0.17%. In series [3], this compound showed an IC50 of 4 nM.

The compound `CCCCC1(CCCC)CS(=O)(=O)c2ccc(N(C)C)cc2[C@@H](c2ccc(OCC(=O)O)cc2)[C@H]1O` returned a Cmax in series [5] of 960 ng/mL. Also, the Activity in series [2] is recorded as 15.04%. The compound further returned an IC50 in series [3] of 27 nM.

Regarding `CCCCC1(CCCC)CS(=O)(=O)c2ccc(N(C)C)cc2[C@@H](c2ccc(OCc3cc[n+](C)cc3)cc2)[C@H]1O`, the Efficacy entry in series [4] is given as “More efficacious than analogue 2”. Moreover, the Activity in series [2] stood at 0.03%. The compound also gave an IC50 in series [3] of 0.75 nM.

For `CCCCC1(CCCC)CS(=O)(=O)c2ccc(N(C)C)cc2[C@@H](c2ccc(OCc3ccc(C[N+]45CCN(CC4)CC5)cc3)cc2)[C@H]1O` [MARALIXIBAT], the Efficacy result in series [4] is reported as “More efficacious than analogue 2”. This compound registered an Activity in series [2] of 0.11%.

Regarding `CCCCC1(CCCC)CS(=O)(=O)c2ccc(N(C)C)cc2[C@@H](c2ccc(OCCCCCN(CC(=O)O)CC(=O)O)cc2)[C@H]1O`, the Efficacy result in series [4] is “More efficacious than analogue 2”. This compound gave an Activity in series [2] of 0.24%. The same compound came in with an IC50 in series [3] of 2.3 nM.

As for `CCCCC1(CCCC)CS(=O)(=O)c2ccc(N(C)C)cc2[C@@H](c2ccc(OCCCCC(=O)O)cc2)[C@H]1O`, the Efficacy result in series [1] was “Even more effective”. Moreover, the Cmax is 5100 ng/mL in series [5] and 1100 ng/mL in series [6]. Moreover, the Activity in series [2] was determined as 3.3%. In series [3], the IC50 is 8.5 nM.

For orientation: IC50 means the midpoint of a concentration-inhibition curve. The Cmax is the peak of the concentration-time curve.

Source of the values: ChEMBL document CHEMBL1140409, “Discovery of potent, nonsystemic apical sodium-codependent bile acid transporter inhibitors (Part 2)” (J Med Chem, 2005).
